# Test system: not listed separately
# Assay: Cytotoxicity against human skin fibroblasts assessed as cell viability by trypan blue exclusion assay relative to control
# Type: cell-based
# Conditions: fibroblast
# In short: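 Normal human skin fibroblasts (lab-derived) grown in MEM with 10% FBS to confluency, then exposed to compounds (diluted from DMSO into medium) for 4 h. Viability was judged against untreated cells by Trypan Blue exclusion, with microscopic inspection for cytotoxicity.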
row,SMILES,Activity
1,CC(C)=CCCC(C)(O)CCc1c(O)cc(O)c(C(=O)C(C)C)c1O (stereo not given) [HYPERJOVINOL A],Non-toxic
2,CC(C)=CCCC1(C)CCc2c(O)cc(O)c(C(=O)C(C)C)c2O1 (stereo not given),Non-toxic
3,CC(C)=CCC/C(C)=C/COc1cc(O)c(C(=O)C(C)C)c(O)c1,Non-toxic
4,CC(C)=CCC/C(C)=C/Cc1c(O)cc(O)c(C(=O)C(C)C)c1O,Non-toxic
5,CC(C)=CCCC1(C)CCc2c(cc(O)c(C(=O)C(C)C)c2O)O1 (stereo not given),Non-toxic
6,CC(C)C(=O)c1c(O)cc2c(c1O)C[C@@H]1C(C)(C)CCC[C@@]1(C)O2 [HYPERJOVINOL B],Non-toxic

# Test system: Fibroblast
# Assay: Inhibition of endogenous ROS production in human skin fibroblast assessed as DCF-fluorescence at 100 uM after 4 hrs by DCFH-DA assay relative to control
# Set-up: scale not given: the % may be the effect or the level left
# Conditions: not given
row,SMILES,Activity
1,Cc1c(C)c2c(c(C)c1O)CCC(C)(C(=O)O)O2 (stereo not given) [TROLOX],55.2%
2,CC(C)=CCCC(C)(O)CCc1c(O)cc(O)c(C(=O)C(C)C)c1O (stereo not given) [HYPERJOVINOL A],49.2%
3,CC(C)=CCCC1(C)CCc2c(O)cc(O)c(C(=O)C(C)C)c2O1 (stereo not given),73%
4,CC(C)=CCC/C(C)=C/COc1cc(O)c(C(=O)C(C)C)c(O)c1,61.5%
5,CC(C)=CCC/C(C)=C/Cc1c(O)cc(O)c(C(=O)C(C)C)c1O,50.8%
6,CC(C)=CCCC1(C)CCc2c(cc(O)c(C(=O)C(C)C)c2O)O1 (stereo not given),62.4%
7,CC(C)C(=O)c1c(O)cc2c(c1O)C[C@@H]1C(C)(C)CCC[C@@]1(C)O2 [HYPERJOVINOL B],57.1%

# Test system: Fibroblast
# Assay: Inhibition of endogenous ROS production in human skin fibroblast assessed as DCF-fluorescence at 10 uM after 4 hrs by DCFH-DA assay relative to control
# Set-up: scale not given: the % may be the effect or the level left
# Conditions: not given
row,SMILES,Activity
1,Cc1c(C)c2c(c(C)c1O)CCC(C)(C(=O)O)O2 (stereo not given) [TROLOX],81.4%
2,CC(C)=CCCC(C)(O)CCc1c(O)cc(O)c(C(=O)C(C)C)c1O (stereo not given) [HYPERJOVINOL A],76.1%
3,CC(C)=CCCC1(C)CCc2c(O)cc(O)c(C(=O)C(C)C)c2O1 (stereo not given),81.5%
4,CC(C)=CCC/C(C)=C/COc1cc(O)c(C(=O)C(C)C)c(O)c1,92.2%
5,CC(C)=CCC/C(C)=C/Cc1c(O)cc(O)c(C(=O)C(C)C)c1O,79.4%
6,CC(C)=CCCC1(C)CCc2c(cc(O)c(C(=O)C(C)C)c2O)O1 (stereo not given),94.1%
7,CC(C)C(=O)c1c(O)cc2c(c1O)C[C@@H]1C(C)(C)CCC[C@@]1(C)O2 [HYPERJOVINOL B],89.7%

# — ChEMBL document CHEMBL1151227, “Hyperjovinols A and B: Two new phloroglucinol derivatives from Hypericum jovis with antioxidant activity in cell cultures” (J Nat Prod, 2004)
